Converted amounts (≈) assume the structure as drawn.
system: Pseudomonas aeruginosa; test: Antibacterial activity against Pseudomonas aeruginosa 10-15 after 18 to 24 hrs by NCCLS method; format: functional
In short: (§1)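 Standard NCCLS (M100-S11) MIC testing against Gram-positive and Gram-negative strains. Plates were incubated at 35 °C for 18–24 h. The MIC was read as the lowest concentration giving complete inhibition of visible bacterial growth.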

Which MIC does the source give for `COc1cc(CN2CCN(c3cc4c(cc3F)c(=O)c(C(=O)O)cn4C3CC3)CC2)c([N+](=O)[O-])cc1OC` here?
The MIC was 8 µg/mL (≈ 15.2 µM).

system: Staphylococcus epidermidis; test: Antibacterial activity against methicillin-sensitive Staphylococcus epidermidis 10-15 after 18 to 24 hrs by NCCLS method; format: functional
In short: (§2)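 Incubated at 35 °C for 18–24 h under NCCLS (M100-S11) standards. MIC was read as the lowest concentration giving complete inhibition of visible bacterial growth.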

How did the MIC turn out when `COc1cc(CN2CCN(c3cc4c(cc3F)c(=O)c(C(=O)O)cn4C3CC3)CC2)c([N+](=O)[O-])cc1OC` was run?
The MIC was 16 µg/mL (≈ 30.4 µM).

system: Pseudomonas aeruginosa; test: Antibacterial activity against Pseudomonas aeruginosa 10-12 after 18 to 24 hrs by NCCLS method; format: functional; in short: as §1

How did the MIC turn out when `COc1cc(CN2CCN(c3cc4c(cc3F)c(=O)c(C(=O)O)cn4C3CC3)CC2)c([N+](=O)[O-])cc1OC` was run?
Its MIC is 16 µg/mL (≈ 30.4 µM).

system: Escherichia coli; test: Antibacterial activity against Escherichia coli 10-3 after 18 to 24 hrs by NCCLS method; format: functional; in short: as §1

Which MIC does the source give for `COc1cc(CN2CCN(c3cc4c(cc3F)c(=O)c(C(=O)O)cn4C3CC3)CC2)c([N+](=O)[O-])cc1OC` here?
The MIC was 8 µg/mL (≈ 15.2 µM).

system: Klebsiella pneumoniae; test: Antibacterial activity against Klebsiella pneumoniae 10-4 after 18 to 24 hrs by NCCLS method; format: functional; in short: as §1

`COc1cc(CN2CCN(c3cc4c(cc3F)c(=O)c(C(=O)O)cn4C3CC3)CC2)c([N+](=O)[O-])cc1OC` was tested. Which MIC did it give?
The MIC was over 128 µg/mL.

system: Staphylococcus aureus; test: Antibacterial activity against methicillin-resistant Staphylococcus aureus 10-13 after 18 to 24 hrs by NCCLS method; format: functional; in short: as §2

`COc1cc(CN2CCN(c3cc4c(cc3F)c(=O)c(C(=O)O)cn4C3CC3)CC2)c([N+](=O)[O-])cc1OC` was tested. Which MIC did it give?
Its MIC is 64 µg/mL (≈ 122 µM).

system: Staphylococcus aureus; test: Antibacterial activity against methicillin-sensitive Staphylococcus aureus 10-13 after 18 to 24 hrs by NCCLS method; format: functional; in short: as §1

With `COc1cc(CN2CCN(c3cc4c(cc3F)c(=O)c(C(=O)O)cn4C3CC3)CC2)c([N+](=O)[O-])cc1OC` as the compound, how does the MIC read?
Its MIC is 2 µg/mL (≈ 3.8 µM).

system: Escherichia coli; test: Antibacterial activity against Escherichia coli 10-1 after 18 to 24 hrs by NCCLS method; format: functional; in short: as §1

`COc1cc(CN2CCN(c3cc4c(cc3F)c(=O)c(C(=O)O)cn4C3CC3)CC2)c([N+](=O)[O-])cc1OC` was tested. Which MIC did it give?
The MIC was over 128 µg/mL.

system: Klebsiella pneumoniae; test: Antibacterial activity against extended spectrum beta-lactamases producing Klebsiella pneumoniae 10-3 after 18 to 24 hrs by NCCLS method; format: functional; in short: as §1

For `COc1cc(CN2CCN(c3cc4c(cc3F)c(=O)c(C(=O)O)cn4C3CC3)CC2)c([N+](=O)[O-])cc1OC`, which MIC is on record?
Its MIC is over 128 µg/mL.

system: Enterococcus faecalis; test: Antibacterial activity against Enterococcus faecalis 10-5 after 18 to 24 hrs by NCCLS method; format: functional; in short: as §1

Which MIC does the source give for `COc1cc(CN2CCN(c3cc4c(cc3F)c(=O)c(C(=O)O)cn4C3CC3)CC2)c([N+](=O)[O-])cc1OC` here?
Its MIC is 16 µg/mL (≈ 30.4 µM).

system: Klebsiella pneumoniae; test: Antibacterial activity against Klebsiella pneumoniae 10-2 after 18 to 24 hrs by NCCLS method; format: functional; in short: as §1

For `COc1cc(CN2CCN(c3cc4c(cc3F)c(=O)c(C(=O)O)cn4C3CC3)CC2)c([N+](=O)[O-])cc1OC`, which MIC is on record?
Its MIC is over 128 µg/mL.

system: Staphylococcus aureus; test: Antibacterial activity against methicillin-resistant Staphylococcus aureus 10-15 after 18 to 24 hrs by NCCLS method; format: functional; in short: as §2

`COc1cc(CN2CCN(c3cc4c(cc3F)c(=O)c(C(=O)O)cn4C3CC3)CC2)c([N+](=O)[O-])cc1OC` was tested. Which MIC did it give?
Its MIC is 16 µg/mL (≈ 30.4 µM).

system: Staphylococcus aureus; test: Antibacterial activity against Staphylococcus aureus ATCC 2592 after 18 to 24 hrs by NCCLS method; format: functional; in short: as §1

Which MIC does the source give for `COc1cc(CN2CCN(c3cc4c(cc3F)c(=O)c(C(=O)O)cn4C3CC3)CC2)c([N+](=O)[O-])cc1OC` here?
The MIC was 1 µg/mL (≈ 1.9 µM).

system: Escherichia coli; test: Antibacterial activity against Escherichia coli ATCC 25922 after 18 to 24 hrs by NCCLS method; format: functional; in short: as §1

With `COc1cc(CN2CCN(c3cc4c(cc3F)c(=O)c(C(=O)O)cn4C3CC3)CC2)c([N+](=O)[O-])cc1OC` as the compound, how does the MIC read?
Its MIC is 2 µg/mL (≈ 3.8 µM).

system: Enterococcus faecium; test: Antibacterial activity against Enterococcus faecium 10-9 after 18 to 24 hrs by NCCLS method; format: functional; in short: as §1

Which MIC does the source give for `COc1cc(CN2CCN(c3cc4c(cc3F)c(=O)c(C(=O)O)cn4C3CC3)CC2)c([N+](=O)[O-])cc1OC` here?
The MIC was 64 µg/mL (≈ 122 µM).

system: Pseudomonas aeruginosa; test: Antibacterial activity against Pseudomonas aeruginosa 10-9 after 18 to 24 hrs by NCCLS method; format: functional; in short: as §1

`COc1cc(CN2CCN(c3cc4c(cc3F)c(=O)c(C(=O)O)cn4C3CC3)CC2)c([N+](=O)[O-])cc1OC` was tested. Which MIC did it give?
The MIC was 8 µg/mL (≈ 15.2 µM).

system: Streptococcus pneumoniae; test: Antibacterial activity against Streptococcus pneumoniae 10-6 after 18 to 24 hrs by NCCLS method; format: functional; in short: as §1

For `COc1cc(CN2CCN(c3cc4c(cc3F)c(=O)c(C(=O)O)cn4C3CC3)CC2)c([N+](=O)[O-])cc1OC`, which MIC is on record?
Its MIC is 128 µg/mL (≈ 243 µM).

system: Streptococcus pneumoniae; test: Antibacterial activity against Streptococcus pneumoniae 10-1 after 18 to 24 hrs by NCCLS method; format: functional; in short: as §1

`COc1cc(CN2CCN(c3cc4c(cc3F)c(=O)c(C(=O)O)cn4C3CC3)CC2)c([N+](=O)[O-])cc1OC` was tested. Which MIC did it give?
The MIC was 8 µg/mL (≈ 15.2 µM).

system: Enterococcus faecium; test: Antibacterial activity against Enterococcus faecium 10-6 after 18 to 24 hrs by NCCLS method; format: functional; in short: as §1

For `COc1cc(CN2CCN(c3cc4c(cc3F)c(=O)c(C(=O)O)cn4C3CC3)CC2)c([N+](=O)[O-])cc1OC`, which MIC is on record?
The MIC was 8 µg/mL (≈ 15.2 µM).

From ChEMBL document CHEMBL2157880, “Synthesis, antimycobacterial and antibacterial activity of ciprofloxacin derivatives containing a N-substituted benzyl moiety” (2012)
